Data taken from PubChem BioAssay.

Assay: S. cerevisiae growth inhibition in restrictive medium, OD615, pilot screen, restrictive growth control, yeast lifespan reduction project (AID 706);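 note: modified DeaD lifespan yeast strain shifted to restrictive glucose medium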
Conditions: OD615, 48 h, at 10 µM, hits give high values;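 active = growth inhibition above a set limit, 3 SD over mean compound inhibition, in both replicates (cut at about 43% in these data); inconclusive = above the limit in only one replicate; inactive = at or below the limit in both replicates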
Outline: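 Material: modified S. cerevisiae; buffer or medium: CSMM-D glucose medium; doses: one concentration, 10 µM final, 0.25% DMSO; incubation: 48 h compound exposure at 30 °C; detection: optical density at 615 nm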

Growth inhibition, inactive:
Cc1ccc(NC(=O)c2cc(-c3ccc(C)o3)nc3ccccc23)nc1 -2.09%
CCc1cccc(NC(=O)Cn2cc3c(n2)CCCC3)c1 -2.27%
CCN(CC)C(=O)C1CCCN(c2ncnc3c2cnn3-c2ccc(Cl)cc2)C1 (stereo unspecified) 5.38%
Cc1cccc(NC(=O)CS(=O)(=O)c2cn(C)c3ccccc23)c1 -12%
O=C(CN1C(=O)c2ccccc2S1(=O)=O)NCc1ccccc1Cl -12.6%
Cn1cnc2cc(NC(=O)c3ccc(Cl)cc3)ccc21 7.51%
COC(=O)c1cn(NC(=O)C2CCCO2)c(=O)c2ccccc12 (stereo unspecified) -23.6%
O=C(c1ccc(Cl)s1)N1CCN(c2nc3ccccc3s2)CC1 -3.27%
O=C(Nc1ccc(N2C(=O)C3C4C=CC(C4)C3C2=O)cc1)Nc1nncs1 (stereo unspecified) 6.49%
CNC(=O)c1ccccc1NC(=O)c1c(O)c2c([nH]c1=O)CCCC2 -10.1%
COc1ccccc1CNC(=O)CCn1c(=O)[nH]c2ccsc2c1=O -14.4%
Cc1ccc(-c2nc3cc(NC(=O)C(C)C)ccc3o2)cc1 -21.9%
COc1ccccc1N1CCN(C(=O)c2cc(C3CC3)on2)CC1 0.825%
CCCCN(C(=O)c1ccc(Cl)cc1)C1CC2CCC(C1)N2C (stereo unspecified) 1.71%
COc1ccc(OC)c2[nH]c(=O)c(CCNC(=O)C(C)C)cc12 -5.05%
COc1ccccc1S(=O)(=O)Cc1ccc(C(=O)N2CCN(c3ccccn3)CC2)o1 -10.3%
